# Test results reported in PubChem BioAssay.
# Values without a mark were called inactive.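 Rule for the calls, unless noted: active = viability at or under a set limit in both replicates, limit being median viability minus 3 SD (cut at about 48% in these data, passing the limit was not always enough); inconclusive = at or under the limit in just one replicate; inactive = at or above the limit in both replicates.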
# Assay: HUVEC growth inhibition – cell-based, human, primary screen (AID 575;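 active = viability at or below 30% in both replicate assays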;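 note: 100% = median of untreated cell wells with 0.1% DMSO on each plate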)
# Settings: HUVEC proliferation, CellTiter-Glo luminescence, 72 h; at 10 µM; stronger effect = lower value
# How it was run: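 System – primary HUVEC, no more than 12 passages · Medium – Low-serum (2% FBS) EBM, supplemented · Times – 72 h exposure, 37 °C, 5% CO2, 30 min RT equilibration · Measured by – luminescent ATP assay · Read-out – % viability relative to median vehicle-well signal on each plate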
row,SMILES,viability
1,COc1ccc(NC(=O)CN(c2ccc(C(C)C)cc2)S(=O)(=O)c2c(C)noc2C)cc1OC,58.7%
2,Cc1cc(C)c(C(=O)Nc2ccc(S(=O)(=O)Nc3onc(C)c3C)cc2)c(C)c1,79.5%
3,COc1ccc(C2CC(c3ccco3)n3ncnc3N2)cc1 (centres undefined),93.1%
4,CCCCn1c(CN2CCN(c3ccccc3)CC2)nc2c1c(=O)n(C)c(=O)n2C,85.7%
5,Cc1ccccc1NC(=O)C1CCCN(S(=O)(=O)c2cnc[nH]2)C1 (centres undefined),95.8%
6,CCOC(=O)C1CCCN(C(=O)c2cn(C)c(=O)c3cc(OC)c(OC)cc23)C1 (centres undefined),94.2%
7,O=C(C1CCN(S(=O)(=O)c2cccc3cccnc23)CC1)N1CCN(C2CCCCC2)CC1,99.9%
8,Cc1nnc2n(-c3ccc(Cl)cc3)c(=O)c3c4c(sc3n12)CN(C)CC4,103%
9,COc1ccc(OC)c(NC(=O)c2nnn(Cc3ccc(Br)cc3F)c2N)c1,40.9%
10,CCCOc1ccc2ccccc2c1/C=N/n1cnnc1,66.7%
11,CCOC(=O)C(C)(C)Sc1nc2c(cnn2-c2ccc(Cl)cc2)c(=O)[nH]1,64.4%
12,Cc1cccc(N2C(=O)CC(N3CCN(c4cccc(C(F)(F)F)c4)CC3)C2=O)c1 (centres undefined),73.2%
13,CC(=O)N1c2c(cc(Br)cc2S(=O)(=O)N2CCN(c3ccccn3)CC2)CC1C (centres undefined),64.9%
14,O=C(O)c1ccc2c(c1)C(=O)N(c1ccc(Cl)cn1)C2=O,105%
15,CC(=O)c1sc(NC(=O)C2COc3ccccc3O2)nc1C (centres undefined),80.7%
16,COc1ccc(OC)c2[nH]c(=O)c(CCNC(=O)C(C)C)cc12,83.2%
17,COc1ccc(NC(=O)c2cc(C3CC3)on2)c(OC)c1,86.7%
18,Cc1noc(C(=O)Nc2ccc3c(c2)OCO3)c1Cl,51.4%
19,CCC(CC)C(=O)NCCc1cc2ccc(C)cc2[nH]c1=O,85.2%
20,CCCS(=O)(=O)N1CCN(C(=O)c2cccnc2)CC1,93.1%
21,CCCCn1c2c(c3ccccc31)CCc1nonc1-2,89.6%
22,COc1ccc(-c2[nH]c(-c3cccc(OC)c3)nc2SCC(=O)NCc2ccco2)cc1,62.5%
23,CC1=C(C(=O)OCc2ccccc2)C(c2ccco2)n2ncnc2N1 (centres undefined),87.1%
24,Cc1c(C)n(C)c2ccc(C(=O)NCc3cccs3)cc12,95.7%

# Assay: H69AR cell proliferation blockers – human, duplicate replicates, primary screen (AID 580);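 note: 100% = mean luminescence of untreated wells and 0% = no signal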
# Settings: H69AR lung tumor cells viability, ATP luminescence, 72 h; at 10 µM; stronger effect = lower value
row,SMILES,viability
1,CCCc1cc(C(=O)Nc2ccccc2SC)no1,81.1%
2,Cc1ccc(C(=O)OCC(=O)Nc2ccc3c(c2)OCO3)o1,97.3%
3,COC(=O)C(C#N)C(=C1C(=O)CC(C)(C)CC1=O)c1ccc(O)cc1 (centres undefined),92%
4,COC(=O)c1cc(OC)c(OC)cc1NC(=O)c1ccc(Br)o1,87.6%
5,COc1cccc(NC(=O)CSc2nnc(Cc3cccn3C)n2-c2ccc(F)cc2)c1,78.2%
6,CCOc1ccc(N(CC(=O)OC)S(=O)(=O)c2ccc(OC)c(OC)c2)cc1,106%
7,COC(=O)C1=C(C)NC(C)=C(C(=O)OC)C1C1CC=CCC1 (centres undefined),100%
8,CCCCCn1c(=O)[nH]c2cc(C(=O)NCCN3CCOCC3)ccc2c1=O,105%
9,COc1ccccc1OCC(=O)N1CCN(c2ccccc2OC)CC1,104%
10,COc1cccc(-c2nc(CS(=O)(=O)CC(=O)N3CCN(c4ccccn4)CC3)c(C)o2)c1,90.9%
11,CC1C(=O)C(C)C(c2cccs2)NC1c1cccs1 (centres undefined),104%
12,COc1ccc(N2C(=O)CCC(C(=O)N3CCCCC3)C2c2ccc(OC)c(OC)c2)cc1 (centres undefined),95.4%
13,COc1cccc(NC(=O)c2nc3nc(C)cc(C(F)F)n3n2)c1,84%
14,O=C(NCCN1CCOCC1)c1ccc2c(c1)N(Cc1ccccc1F)C(=O)CS2,92.6%
15,CCn1cc(C(=O)NCc2ccccc2OC)c(=O)c2cc(S(=O)(=O)N(C)C)ccc21,77.6%
16,CC1Cn2c(nnc2-c2ccc(F)cc2)S1 (centres undefined),93.7%
17,COc1ccc(NC(=O)CN(c2ccc(C(C)C)cc2)S(=O)(=O)c2c(C)noc2C)cc1OC,84.9%
18,Cc1cc(C)c(C(=O)Nc2ccc(S(=O)(=O)Nc3onc(C)c3C)cc2)c(C)c1,93.4%
19,COc1ccc(C2CC(c3ccco3)n3ncnc3N2)cc1 (centres undefined),95.4%
20,CCCCn1c(CN2CCN(c3ccccc3)CC2)nc2c1c(=O)n(C)c(=O)n2C,85.6%

row,SMILES,viability
1,Cc1ccccc1NC(=O)C1CCCN(S(=O)(=O)c2cnc[nH]2)C1 (centres undefined),92.6%
2,CCOC(=O)C1CCCN(C(=O)c2cn(C)c(=O)c3cc(OC)c(OC)cc23)C1 (centres undefined),91%
3,O=C(C1CCN(S(=O)(=O)c2cccc3cccnc23)CC1)N1CCN(C2CCCCC2)CC1,102%
4,Cc1nnc2n(-c3ccc(Cl)cc3)c(=O)c3c4c(sc3n12)CN(C)CC4,91.6%
5,COc1ccc(OC)c(NC(=O)c2nnn(Cc3ccc(Br)cc3F)c2N)c1,75.7%
6,CCCOc1ccc2ccccc2c1/C=N/n1cnnc1,72.3%
7,CCOC(=O)C(C)(C)Sc1nc2c(cnn2-c2ccc(Cl)cc2)c(=O)[nH]1,81.9%
8,Cc1cccc(N2C(=O)CC(N3CCN(c4cccc(C(F)(F)F)c4)CC3)C2=O)c1 (centres undefined),96.9%
9,CC(=O)N1c2c(cc(Br)cc2S(=O)(=O)N2CCN(c3ccccn3)CC2)CC1C (centres undefined),86.6%
10,O=C(O)c1ccc2c(c1)C(=O)N(c1ccc(Cl)cn1)C2=O,87.2%
11,CC(=O)c1sc(NC(=O)C2COc3ccccc3O2)nc1C (centres undefined),89.2%
12,COc1ccc(OC)c2[nH]c(=O)c(CCNC(=O)C(C)C)cc12,88.6%
13,COc1ccc(NC(=O)c2cc(C3CC3)on2)c(OC)c1,91.2%
14,Cc1noc(C(=O)Nc2ccc3c(c2)OCO3)c1Cl,96.9%
15,CCC(CC)C(=O)NCCc1cc2ccc(C)cc2[nH]c1=O,87.6%
16,CCCS(=O)(=O)N1CCN(C(=O)c2cccnc2)CC1,106%
17,CCCCn1c2c(c3ccccc31)CCc1nonc1-2,103%
18,COc1ccc(-c2[nH]c(-c3cccc(OC)c3)nc2SCC(=O)NCc2ccco2)cc1,71%
19,CC1=C(C(=O)OCc2ccccc2)C(c2ccco2)n2ncnc2N1 (centres undefined),112%
20,Cc1c(C)n(C)c2ccc(C(=O)NCc3cccs3)cc12,90.7%
